Assay results published in the EternaBench riboswitch data.

System: MS2 coat protein
Test: apparent Kd, MS2 coat protein; higher = weaker binding; RNA-MaP array; FMN 200 µM where present
Summary of the method: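 Designs were transcribed by stalled E. coli RNA polymerase on Illumina sequencing-chip clusters. They were titrated with SNAP-549-labelled MS2 coat protein from 0.7 or 1.5 nM, doubling to 3 µM, in 100 mM Tris-HCl pH 7.5, 80 mM KCl, 4 mM MgCl2, BSA, DTT, yeast tRNA and Tween-20, without and then with constant ligand. The apparent Kd is the median of filtered per-cluster fits after normalisation of green signal to red-channel RNA signal and control-cluster median Fmax.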

[1] = designed as: ON switch for flavin mononucleotide, no ligand
[2] = ligand present: flavin mononucleotide, designed as: ON switch for flavin mononucleotide
[3] = designed as: OFF switch for flavin mononucleotide, no ligand
[4] = ligand present: flavin mononucleotide, designed as: OFF switch for flavin mononucleotide

Sequence	apparent Kd [1] [nM]	apparent Kd [2] [nM]	apparent Kd [3] [nM]	apparent Kd [4] [nM]
UCAGGAGUCACAGGAUAUCCGGCAUAGCAUACAGGAGAAGGGUGAUCACGAGCACAUGAGGAUCACCCAUGUGACAUUUGUGGA	96.3	83.3	–	–
UUUACUUACGAAGGAUAUGGUUACAUGAGGAUCACCCAUGUAUGUAUAUUGAUCUAGUAUUUUAACCAGAAGGUCGUGAUUAUU	–	–	31.8	46.9
CGUGAGUCAGGAUAUUAGUAGUGUGUGGAUACAUAUAUUGCUGAGAAGGGACAUGAGGAUCACCCAUGUAUACG	–	–	32	37.1
ACAUGUUAUACAGGAUAUGUUAUACAAUAAUCAAUCAGUUAUUAUGAUUUUACAGAAGGGUAUACAUGAGGAUCACCCAUGUUA	–	–	31.5	33.8
UUGGACGUCGUAGGAUAUGUAGGAUAUUCCUACAUGAGGAUCACCCAUGUUGACAUGGAAGAAGAACAGAAGGACGAUGUCCAU	212	6.04	–	–
GGUACUCAAAGAGUACCAAUACGAACAUGAGGAUCACCCAUGUAGGAUAUGCUACUCAAAGAGUAGCAGAAGGACAUGUGCCCU	–	–	60.5	608
UGUGCGUUGAUCUUCGAUCGGAGUACAUGAGGAUCACCCAUGUAGGAUAUUCAAAGACGCAGAUAGAAGAAGGACAUCGGAUUA	–	–	13.2	11.1
GGAUAGGACAGAGGAUAUACGUGCUAGAGAUACUAGCAAAAUUUCCUCACAUGAGGAUCACCCAUGUAGAAGGCUGUCCUAACG	–	–	14.7	497
AUCAGCUCGUCAGGAUAUACGUCACUGCGUCAGCAGUUUGGUAAGAUCACAUGAGGAUCACCCAUGUAGAAGGGACGAGCUGAU	–	–	15.2	249
ACAUGAGGAUCACCCAUGUAGAGUGGAGAAGGUAGAUACUUGUGACUCUCCCAUGUACAUAGGACUGAGGAUAUUCUAAUAAUU	65.7	47.5	–	–
CGCUAUGACAUAGGAUAUUGGUACAUGAGGAUCACCCAUGUCAACUAUGGAAUAGAAUUAGUUGACAAGAAGGAUGUGGUAGCG	47.2	10.3	–	–
GGGUACAUCGGAGGAUAUCAUGUAAAUACAUGAGGAUCACCCAUGUCGAUGGAGACAUCGGAGAUUGAGAAGGCCGAGGUACCG	191	9.91	–	–
ACCUCACAUGAGGAUCACCCAUGUUAGGAUAUUAAAUAGCGCGCAAAACAGCCCUGUAUGAGAAGGAGCUGGGA	–	–	13.6	14.8
UGGUACUAGGGAGGAUAUGGGAAGAUACAUGAGGAUCACCCAUGUUUAAGAAUGCCGUGAGGCAACUAGAAGGCCCUAGUACCU	505	18.8	–	–
GGUGCGUAUGUGAGGAUAUGCUGGUCCUUGGAUCGGCAGAAGGCACAUGAGGAUCACCCAUGUGGUGUCGUUCC	–	–	120	55.4
UUCGUGCAGCUUUGCUGUACGCGUACAUGAGGAUCACCCAUGUAGGAUAUGGUAGGCUUUGCUUACUAGAAGGAUAGUGUGAUU	–	–	118	81.8
AAAUUGUCAGGAUAUCCUGCUAUACGCAAUAUGUAUUCACGGGAGAAGGGACAUGAGGAUCACCCAUGUUUGAA	–	–	21.5	30
AAUAUAGAGCUGGAAAUAAAACUCACAUGAGGAUCACCCAUGUAGGAUAUCAGCACGAUAAGUGCUGAGAAGGACAUCCAGCUC	–	–	15.2	15.2
GGACUUCCUGAGGAUAUGAAUCAACAUAUAGCUUUAGAAGGCAGGACAUGAGGAUCACCCAUGUGAACUCUUUC	–	–	49.8	57.6
ACGUGUCGUGUAGGAUAUGACACAGGAAACUGGUCAGAAGGACAUGAGGAUCACCCAUGUAGAGUGUUUAAGGAUGACGUAUGC	–	–	46.9	161
UUAAAUCAUGUAGGAUAUGCAUGGCGAAGCUACGCAGAAGGACAUGAGGAUCACCCAUGUUAUAGCUAGGCAGUUCCCUGGCAA	–	–	70.2	214
GCAGAUCAAGUGAGGAUAUCGUCUACCUCGGUAGACGAGAAGGCACAUGAGGAUCACCCAUGUGAUUGAUCUGC	–	–	17.6	23.6
AAUGGCCAAGGAUAUGAGACCUAAAACAUGAGGAUCACCCAUGUGGACUCAGCCGCGUGGUCAGAAGGUGGAACCA	–	–	13.8	14.8
CUUUUGUGAGGAUAUGUGGCUUCGAUCGUGAGAUCGAGGCUACAGAAGGCACAUGAGGAUCACCCAUGUUCCUU	–	–	17.6	69.7
CCUAAGGACACAGGAUAUAGCGUGGUGGCUGGGCUCCAACGACAAGCGGCGCUAGAAGGGUGACCACAUGAGGAUCACCCAUGU	754	218	–	–
GAGAAGAGGGAAGGAUAUACAUGAGGAUCACCCAUGUAGAUAGGUUUAAUAGGUUGUUGUAGUUUGUAGAAGGUCCGGUUUGUU	–	–	17.8	16.7
AAAUUUAACGAAGGAUAUGGUUACAUGAGGAUCACCCAUGUAAUGGUUGUGAUAUUGAUUAAGUUCCAGAAGGUCGUAUACAUA	–	–	97.8	279
GUAUGAAAUACAGGAUAUGUUAGUUUUAAGUGUAUUGGUUAUUACUUAAUUACAGAAGGGUAUUACAUGAGGAUCACCCAUGUA	16.5	10.8	–	–

Sequence	apparent Kd [1] [nM]	apparent Kd [2] [nM]	apparent Kd [3] [nM]	apparent Kd [4] [nM]
CGUAUCGAAGAAGGAUAUCGCAACGACAGCUAGGGCUAUUCUCAACAUGAGGAUCACCCAUGUUGCGAGAAGGUCUGCUAUGCG	–	–	27.9	50.5
UCCUGACAUGAGGAUCACCCAUGUAAUUCCUGCCGAGGAUAUGGGCAACAAAGCGGUUGGCCAGAAGGCGGACAGC	252	150	–	–
UAGGUACAUGAGGAUCACCCAUGUGGGUCGGUCACAGGAUAUCGCCGUGGGCCCAGGCGGCGAGAAGGGUGCCGGU	277	34.8	–	–
CUUUUGUGAGGAUAUCAGUAGUAAUACAAUAGUAUUACUACUGAGAAGGUACAUGAGGAUCACCCAUGUUCCUC	–	–	17.8	21.2
GUAGCUCCUGACAUGAGGAUCACCCAUGUUCACUUAUUAAAUCAGGAUAUCCUCUCGAAACGAGAGGAGAAGGGAUAAGCUACU	7.84	7.36	–	–
UUCAGCUUGACAGGAUAUACAUGACUGCGAAAGCAGUCUAUCUUAAUAACAUGAGGAUCACCCAUGUAGAAGGGUCGAGCUGAA	–	–	16.2	26.5
GGUGCACGCACAGGAUAUCCGGCGGAGCUCGUCGGAGAAGGGUGACAUGAGGAUCACCCAUGUACGUGCAACUCAGUUUGAGAG	59.8	32.1	–	–
AUCAGCUCGUCAGGAUAUACGUCACUGCGUCAGCAGUGUGGUAAGAUCACAUGAGGAUCACCCAUGUAGAAGGGAAGAGCUGAU	–	–	15.1	232
GGAUAGGACAGAGGAUAUACGUGCUAGAGAUACUAGCAAAAUUUCCUCACAUGAGGAUCACCCAUGUAGAAGGCUGUCCUAGCG	–	–	15.7	376
GCUGCAUAGUCAGGAUAUGCAAAGUAAUAUAUGGAAACAUAUAUUACAACAUGAGGAUCACCCAUGUAGAAGGGACUGUGCAGU	–	–	15.9	14.8
GGGCCGUAGUAGAAGGGAUAUACGUUAGGUAUAUCAGGAUAUACAUGAGGAUCACCCAUGUUCUAACAGUGAUAGUCCUCCCUA	–	–	19.8	55.4
CUGGAAUACAGACAUGAGGAUCACCCAUGUUUAAGGGAAGCACAGGAUAUGUCGACGCACCAUAGACAGAAGGGUGACUUGCUU	49.4	24.8	–	–
UUAUGGCUAGGAUAUGCACGUGCAUGUUCAAGUCAAAGAAGACAUGAGGAUCACCCAUGUAGAAGGAGCGAUAA	–	–	28.8	21.2
UUCACGUAUAUAGGAUAUGCGGGCAAAUAACGCGCAGAAGGAUAUACAUGAGGAUCACCCAUGUAUUGAGACCUCAUACGCCGC	–	–	7.47	9.38
GCUGCGCGAGGAUAUGCGGUUCGGGCGGUGGCCGCUGGCGGACAUGAGGAUCACCCAUGUAGAAGGCGUGCGGG	–	–	22.5	23.2
GACACGUGAGGAUAUACAUGAGGAUCACCCAUGUAAGUACACGUGGCUGUUCCUGCAUGUAGAAGGCACGCAUU	–	–	22.8	17.2
GUUGUUUCUGAGGAUAUUAUUUUUUUCGAUUGAUAAGAAGGCAGUACAUGAGGAUCACCCAUGUGGGUUGUCUG	–	–	37.2	150
AAAACCUCAUGAGGAUAUCCAACAUGAGGAUCACCCAUGUUAGUCUCAGUACCAGGUACUAGAGAGGAGAAGGCAUGCCAGGGC	78.6	27.5	–	–
ACGUGGCUGCCGCAGGAUAUACCCUGUUCCACAUGAGGAUCACCCAUGUUUACGAACUAUGAGAGGUAGAAGGGUGGAUGUCAUU	31.2	13.9	–	–
GAGUAGUUAAAAGGAUAUUGAUUAUUGUAGGAUCAAGAAGGUUUUAACAUGAGGAUCACCCAUGUAGGACUAUUCCUGUGAAAA	15.6	12.7	–	–
CACCGUUACACAGGAUAUCUUACAUGAGGAUCACCCAUGUAAUAAAUGAGAAUUUCGAAUGUAUUAGAGAAGGGUGGAAUCGGC	–	–	37.7	90.2
ACAUGAGGAUCACCCAUGUUAUCAGGGACUUCAAUUAUUUCUAGAAGGCUGUUUUCUUGUAAGUCAGAGGAUAUAGAAUUAAAU	–	–	14	15.1
GGACGUCACAUUUACAUGAGGAUCACCCAUGUCGAAAGACAUGAGGAUAUGCUACCUAAUUGGUAGCAGAAGGCAUGGACGUCC	408	228	–	–
UAAUCGUUGCAGAAGGUUAUUAUUAUAUCGUGUCACUUAACAUGAGGAUCACCCAUGUUUUUGAUGAAGGAUAUGCAACGGUAG	–	–	6.74	6.83
AAGGAUAGAGGAUAUACAUAGAUACAGAUUCGUGUAGUCCUACAUGAGGAUCACCCAUGUAGAAGGCUAUCCUA	–	–	11.8	22.9
ACGCUUUGGGAGAAGGUACGUUAAAUUUUUUCCACAUGAGGAUCACCCAUGUAAGGAUAUCCCAUCGUUAAAUAGGCUACAGCA	–	–	8.92	8.85
GAUCUGACAGGAUAUACAUGAGGAUCACCCAUGUACGAGCUAGCGAAAGCUAGCUCAGGUAGAAGGGUCAGAUC	–	–	12.3	16.4
